Assay outcomes deposited in PubChem BioAssay by Johns Hopkins Ion Channel Center.
Sampled rows, rich in hits. Any-hit rate of the full collection: about 2.3%.
TRPC6 act: mouse TRPC6 channel activation. Q61143. HEK293-TRPC6 membrane potential dye fluorescence; active compounds read high. B-score at 10 µM. 0.13% of 310,000 active;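 active = B-score of the integrated fluorescence ratio above library mean plus 3 SD, and starting fluorescence ratio within library mean plus 5 SD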;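 also: higher score means more depolarization so channel activation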
TRPC4 block: TRPC4 (mouse) channel inhibition. 0.39% of 300,000 active. B-score at 10 µM. HEK293 TRPC4beta/mu-opioid, DAMGO-evoked Fluo4 calcium flux; active compounds read low;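 active = B-score over 3 SD under the library average, no early fluorescence shift, positive overall ratio signal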
Target sequence (Q9QUQ5 whole entry, looked up): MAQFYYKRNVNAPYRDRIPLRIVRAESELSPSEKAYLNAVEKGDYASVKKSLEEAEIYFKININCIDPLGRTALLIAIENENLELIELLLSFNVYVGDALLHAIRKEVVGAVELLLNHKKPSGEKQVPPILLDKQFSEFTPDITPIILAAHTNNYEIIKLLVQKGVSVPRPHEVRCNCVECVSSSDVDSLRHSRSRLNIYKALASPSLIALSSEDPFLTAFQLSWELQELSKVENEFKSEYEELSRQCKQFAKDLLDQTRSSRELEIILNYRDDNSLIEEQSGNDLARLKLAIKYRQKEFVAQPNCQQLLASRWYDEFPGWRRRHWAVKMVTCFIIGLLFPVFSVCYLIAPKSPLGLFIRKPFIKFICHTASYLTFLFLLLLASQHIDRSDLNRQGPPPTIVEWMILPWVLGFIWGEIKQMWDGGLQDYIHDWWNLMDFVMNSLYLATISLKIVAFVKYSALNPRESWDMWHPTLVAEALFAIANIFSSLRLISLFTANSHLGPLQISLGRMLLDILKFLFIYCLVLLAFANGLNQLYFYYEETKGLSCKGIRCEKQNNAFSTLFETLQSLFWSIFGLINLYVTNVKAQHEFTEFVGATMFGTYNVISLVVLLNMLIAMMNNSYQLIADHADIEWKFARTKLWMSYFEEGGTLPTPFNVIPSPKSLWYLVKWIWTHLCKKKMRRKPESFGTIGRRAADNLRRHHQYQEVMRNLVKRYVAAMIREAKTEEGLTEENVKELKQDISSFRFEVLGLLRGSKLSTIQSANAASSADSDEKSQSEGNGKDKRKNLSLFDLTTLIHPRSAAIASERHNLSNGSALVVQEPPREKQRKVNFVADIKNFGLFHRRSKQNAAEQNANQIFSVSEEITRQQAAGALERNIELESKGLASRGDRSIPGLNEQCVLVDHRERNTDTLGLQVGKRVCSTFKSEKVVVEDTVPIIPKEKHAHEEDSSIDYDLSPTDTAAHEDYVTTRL
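Assay system – HEK293 line stably carrying TRPC4beta and mu-opioid receptor · Doses – single dose · Detection – Fluo4 calcium-dye fluorescence, kinetic read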
TRPC4 PAM: allosterically enhances the mouse TRPC4 cation channel; B-score at 10 µM; AID 2227; 0.42% of 310,000 active; HEK293 TRPC4beta/mu-opioid, DAMGO EC20, Fluo-4 Ca2+ flux; active compounds read high;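 active = B-score of calcium response area above 5 SD of library B-scores, with initial fluorescence ratio within 5 SD of library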
TRPC6 inh: mouse TRPC6 channel inhibition; HEK293-TRPC6, membrane potential dye, ACh-evoked depolarization; active compounds read low; 1.1% of 310,000 active; B-score at 10 µM; Q61143;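 active = B-score under library mean minus 3 SD, initial fluorescence not abnormally high, positive integrated signal ratio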;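 also: B-score derived from integrated fluorescence ratio over the kinetic read; more negative B-score means stronger inhibition of depolarization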
TRPC4 agonist: TRPC4 (mouse) channel activation; 0.49% of 310,000 active; B-score at 10 µM; Q9QUQ5; HEK293 TRPC4beta/mu-opioid, Fluo4 calcium fluorescence; active compounds read high;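 active = B-score above 5 SD of library B-scores, and initial fluorescence ratio not above library mean plus 5 SD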;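 also: positive B-score marks a calcium rise read as TRPC4 activation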
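System: HEK293 cells stably co-expressing mouse TRPC4beta and mu-opioid receptor; Schedule: Fluo4 dye loading 45 min at room temperature, 110 s recording; Detection: Fluo4 fluorescence, kinetic; Evaluation: B-scored integrated calcium fluorescence ratio; Controls: buffer (low) and maximal DAMGO (high).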
TRPC4 spec 2: second check of whether TRPC6 inhibitors also affect mouse TRPC4; shares compounds with TRPC6 inh; HEK293 TRPC4/MOR, membrane potential dye fluorescence; channel activated by saturating DAMGO dose; inhibition, % at 10 µM; 42% of 920 active;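 active = compounds whose fluorescence signal differed from control wells by over 3 SD, either direction, in both duplicate plates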
TRPC4 spec: tests whether TRPC6 inhibitors also affect mouse TRPC4; shares compounds with TRPC6 inh; HEK293 TRPC4/mu-opioid, membrane potential fluorescence; activity change, negative = inhibition, % at 10 µM; 61% of 920 active; AID 2777;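 active = rise or fall in signal beyond 3 SD of buffer-only wells in both replicate plates, either sign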;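 also: integrated kinetic ratio of fluorescence range over baseline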
HEK293 MPD ctr 2-1: parental HEK293 nonspecific activity of TRPC6 inhibitors, second screen; shares compounds with TRPC6 inh; parental HEK293 membrane potential dye fluorescence; maximal acetylcholine challenge after compound addition; signal change vs control, % at 10 µM; 31% of 920 active;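 active = membrane potential signal moving either way by over 3 SD of the maximum-effect control, in both duplicate plates, meaning non-specific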
HEK293 MPD ctr-1: counter-screen for TRPC6 inhibitors: effect in parental HEK293 cells; membrane potential signal change, % at 10 µM; parental HEK293 membrane potential dye fluorescence; AID 2780; shares compounds with TRPC6 inh; 60% of 920 active;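 active = membrane potential signal shifting up or down by more than 3 SD of buffer-only wells, on both duplicate plates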
HEK293 MPD ctr-2: checks TRPC6 modulator effects in parental HEK293 cells; shares compounds with TRPC6 inh; membrane potential dye fluorescence; membrane potential signal change, % at 10 µM; 51% of 2,400 active;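 active = membrane potential signal moves up or down beyond 5 SD from buffer-only wells, on both duplicate plates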
HEK293 MPD ctr 2-2: second counter-screen for TRPC6 modulators: effect in parental HEK293 cells | AID 488926 | inhibition, % at 10 µM | membrane potential dye fluorescence; after compound, maximal acetylcholine stimulation | shares compounds with TRPC6 inh | 14% of 2,400 active;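 active = membrane potential signal drops by more than 5 SD from the mean control signal, in both duplicate plates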
TRPC4 ctr mod: mouse TRPC4 off-target activity of TRPC6 modulators; HEK293 TRPC4/mu-opioid, membrane potential fluorescence; AID 488927; 69% of 2,400 active; percent change from control (negative = decrease, positive = increase), % at 10 µM; shares compounds with TRPC6 inh;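 active = membrane potential signal moved up or down beyond 5 SD of buffer control wells, in both duplicate plates, actives on both sides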
TRPC4 ctr inh 2: mouse TRPC4 off-target activity of TRPC6 modulators, second screen; shares compounds with TRPC6 inh; HEK293 TRPC4/mu-opioid, membrane potential dye fluorescence; stimulated with maximal-effect DAMGO; inhibition, % at 10 µM; 55% of 2,400 active; AID 488928;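 active = drop in membrane potential signal beyond 5 SD of the control wells in both duplicate plates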;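 also: TRPC4 counter screen for TRPC6 hits run under conditions tuned for TRPC6 not TRPC4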
TRPC6 block conf: confirmation of mouse TRPC6 inhibitors; shares compounds with TRPC6 inh; HEK293-TRPC6, membrane potential dye, ACh-evoked depolarization; inhibition, % at 10 µM; 43% of 3,300 active; AID 488960;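 active = fluorescence ratio falls more than 5 SD below the full-stimulation control mean, in both duplicate runs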;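 also: integrated fluorescence ratio of peak minus minimum over baseline after agonist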
TRPC6 act conf: confirmation of mouse TRPC6 activators | activation, % at 10 µM | shares compounds with TRPC6 inh | HEK293-TRPC6 membrane potential dye fluorescence, FDSS | 11% of 2,800 active;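 active = ratio signal rise beyond 5 SD above unstimulated control wells' mean, seen in both duplicate runs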
Numbers stand for hits; – = inactive; · = not tested or not shown.

SMILES	TRPC6 act	TRPC4 block	TRPC4 PAM	TRPC6 inh	TRPC4 agonist	HEK293 MPD ctr-2	HEK293 MPD ctr 2-2	TRPC4 ctr mod	TRPC4 ctr inh 2	TRPC6 block conf	TRPC6 act conf	others
COc1ccc(OC)c(NC(=O)c2ccc3c(c2)C(=O)N(CC2CCCO2)C3=O)c1 (stereo not drawn)	–	–	–	–	–	·	·	·	·	·	·
CC1CCCN1CC#CC(O)(c1ccccc1)c1ccccc1 (stereo not drawn)	–	-7	–	-8.7	–	·	·	·	·	82%	·	TRPC4 spec 2=–;TRPC4 spec=4.5%;HEK293 MPD ctr 2-1=-44%;HEK293 MPD ctr-1=8.2%
CCOC(=O)N1CCC(N2Cc3cccc(C(=O)Nc4ccc(CC)cc4)c3C2=O)CC1	–	–	–	-7.4	–	·	·	·	·	–	–	TRPC4 spec 2=–;TRPC4 spec=–;HEK293 MPD ctr 2-1=–;HEK293 MPD ctr-1=–
COc1cccc(CN2CCCC(C(=O)N3CCCCC3)C2)c1 (stereo not drawn)	–	–	–	–	–	·	·	·	·	·	·
O=C(NC(=S)NC1CCSC1=O)c1cccs1 (stereo not drawn)	–	–	–	-6.4	–	–	–	–	–	–	–
FC(F)(F)c1cc(CCN2CCNC[C@@H]2Cc2ccccc2)cc(C(F)(F)F)c1	–	–	–	-5.6	–	–	–	–	48%	–	–
O=C(Oc1ccccc1Cl)c1ccc2c(=O)n3c(nc2c1)CCC3	–	–	–	-5.43	–	–	–	–	–	–	–
N#CCCN(CCC#N)C(=O)c1ccc(Cl)cc1	–	–	–	-14	–	–	–	–	–	–	–
Cc1cc(Nc2ccc3c(c2)OCCO3)c2cc(Cl)ccc2n1	–	–	–	-5.06	–	-83.0%	–	-16.5%	44.0%	–	–
CC(Oc1ccccc1)C(=O)Nc1ccc(C(N)=O)cc1 (stereo not drawn)	–	–	–	–	–	·	·	·	·	·	·
O=C1CC(c2ccccc2Cl)=NN(c2ncnc3ccccc23)C1=O	–	–	–	–	–	·	·	·	·	·	·
Cn1nc(-c2ccc(NCCO)c([N+](=O)[O-])c2)c2ccccc2c1=O	–	–	–	–	–	·	·	·	·	·	·
O=C1c2ccc([N+](=O)[O-])cc2C(=O)N1c1ccc([N+](=O)[O-])cn1	–	–	–	–	–	·	·	·	·	·	·
CCNCCC(=O)N1c2ccccc2Sc2ccc(C(F)(F)F)cc21	–	–	–	-6.1	–	–	94%	9.0%	42%	84%	·
COc1cccc(Nc2nc(NCC3CCCO3)c3ccccc3n2)c1 (stereo not drawn)	–	–	–	-11.1	–	–	–	-21.5%	74.0%	58.0%	–
CC(C)n1c(=NC(=O)c2ccco2)c(C#N)cc2c(=O)n3ccccc3cc21	–	–	–	-6.1	–	-86%	–	-24%	–	–	–
COc1ccc2c(c1)c(C(=O)CN1CCN(c3ccccc3)CC1)c(C)n2C	–	–	–	–	–	·	·	·	·	·	·
CCOCc1cc(=O)[nH]c(SC)n1	–	–	–	–	–	·	·	·	·	·	·
COc1ccccc1CNC(=O)CNCCc1ccc(OC)c(OC)c1	–	–	–	–	–	·	·	·	·	·	·
CC(=O)c1cccc(CN2CCCCC2C(=O)Nc2ccc(Oc3ccccc3)nc2)c1 (stereo not drawn)	–	–	–	–	–	·	·	·	·	·	·
CCOC(=O)c1cnc2c(CC)cccc2c1NCCCN1CCOCC1	–	–	–	–	–	·	·	·	·	·	·
CC1CN(c2ccc([N+](=O)[O-])c(NCCOc3ccccc3)c2)CCN1 (stereo not drawn)	–	–	–	-7.31	–	·	·	·	·	–	–	TRPC4 spec 2=–;TRPC4 spec=-10.7%;HEK293 MPD ctr 2-1=–;HEK293 MPD ctr-1=-142.5%
Cc1ccc(NC(=O)Cn2c(=O)oc3ccccc32)cc1	–	–	–	–	–	·	·	·	·	·	·
COc1cc(NC(=O)Cc2cccs2)cc(OC)c1	–	–	–	–	–	·	·	·	·	·	·
N=c1c(C(=O)NCCc2ccccc2)cc2c(=O)n3ccccc3nc2n1Cc1ccco1	–	–	–	–	–	·	·	·	·	·	·
SMILES	TRPC6 act	TRPC4 block	TRPC4 PAM	TRPC6 inh	TRPC4 agonist	HEK293 MPD ctr-2	HEK293 MPD ctr 2-2	TRPC4 ctr mod	TRPC4 ctr inh 2	TRPC6 block conf	TRPC6 act conf	others
Cc1[nH]n(-c2ccccc2)c(=O)c1N=Nc1c(O)cc(S(=O)(=O)N(C)C)c2ccccc12	–	–	–	-8.9	–	-135%	80%	-34%	86%	81%	–
CCn1c(=NC(=O)CSC(C)=O)sc2cc(OC)ccc21	17	–	–	–	–	–	–	9.0%	–	·	152%
CCOC(=O)c1cnc2c(C)cc(C)cc2c1NCCCN1CCOCC1	–	–	–	-8.8	–	·	·	·	·	65%	–	TRPC4 spec 2=70%;TRPC4 spec=–;HEK293 MPD ctr 2-1=-14%;HEK293 MPD ctr-1=–
CCN(CC)C(=O)c1csc(Nc2ccc(C)cc2)n1	–	–	–	-5.8	–	–	–	–	–	–	–
O=C(NCCc1cccc(Cl)c1)c1ccc2c(c1)OCO2	–	–	–	–	–	·	·	·	·	·	·
O=C(NCC1CCCCC1)C1(CC2CC(c3ccc(Cl)cc3)=NO2)CCNCC1 (stereo not drawn)	–	–	–	–	–	·	·	·	·	·	·
CCCCSc1nnc(CSc2ncccn2)n1C	–	–	–	–	–	·	·	·	·	·	·
Cn1c(-c2ccc3c(c2)OCO3)cnc1NC(=O)CCC(=O)NCCc1ccccc1	–	–	–	–	–	·	·	·	·	·	·
Cc1ccc(C(=O)Nc2ccc(N3CCN(C)CC3)cc2)c(Cl)c1	–	–	–	–	–	·	·	·	·	·	·
CC(C)(C)n1nnnc1C(c1cc2cc3c(cc2[nH]c1=O)OCCO3)N1CCSCC1 (stereo not drawn)	–	–	–	-5.2	–	–	–	–	–	52%	·
